From ChEMBL document CHEMBL1129264, “Mercaptoacyl dipeptides as orally active dual inhibitors of angiotensin-converting enzyme and neutral endopeptidase” (1996) come the findings set out here.

Assay type in all cases: organism-based
Assay [1] has as its target T1, Angiotensin-converting enzyme (Rattus norvegicus) (UniProt P47820).
T1 sequence (whole entry): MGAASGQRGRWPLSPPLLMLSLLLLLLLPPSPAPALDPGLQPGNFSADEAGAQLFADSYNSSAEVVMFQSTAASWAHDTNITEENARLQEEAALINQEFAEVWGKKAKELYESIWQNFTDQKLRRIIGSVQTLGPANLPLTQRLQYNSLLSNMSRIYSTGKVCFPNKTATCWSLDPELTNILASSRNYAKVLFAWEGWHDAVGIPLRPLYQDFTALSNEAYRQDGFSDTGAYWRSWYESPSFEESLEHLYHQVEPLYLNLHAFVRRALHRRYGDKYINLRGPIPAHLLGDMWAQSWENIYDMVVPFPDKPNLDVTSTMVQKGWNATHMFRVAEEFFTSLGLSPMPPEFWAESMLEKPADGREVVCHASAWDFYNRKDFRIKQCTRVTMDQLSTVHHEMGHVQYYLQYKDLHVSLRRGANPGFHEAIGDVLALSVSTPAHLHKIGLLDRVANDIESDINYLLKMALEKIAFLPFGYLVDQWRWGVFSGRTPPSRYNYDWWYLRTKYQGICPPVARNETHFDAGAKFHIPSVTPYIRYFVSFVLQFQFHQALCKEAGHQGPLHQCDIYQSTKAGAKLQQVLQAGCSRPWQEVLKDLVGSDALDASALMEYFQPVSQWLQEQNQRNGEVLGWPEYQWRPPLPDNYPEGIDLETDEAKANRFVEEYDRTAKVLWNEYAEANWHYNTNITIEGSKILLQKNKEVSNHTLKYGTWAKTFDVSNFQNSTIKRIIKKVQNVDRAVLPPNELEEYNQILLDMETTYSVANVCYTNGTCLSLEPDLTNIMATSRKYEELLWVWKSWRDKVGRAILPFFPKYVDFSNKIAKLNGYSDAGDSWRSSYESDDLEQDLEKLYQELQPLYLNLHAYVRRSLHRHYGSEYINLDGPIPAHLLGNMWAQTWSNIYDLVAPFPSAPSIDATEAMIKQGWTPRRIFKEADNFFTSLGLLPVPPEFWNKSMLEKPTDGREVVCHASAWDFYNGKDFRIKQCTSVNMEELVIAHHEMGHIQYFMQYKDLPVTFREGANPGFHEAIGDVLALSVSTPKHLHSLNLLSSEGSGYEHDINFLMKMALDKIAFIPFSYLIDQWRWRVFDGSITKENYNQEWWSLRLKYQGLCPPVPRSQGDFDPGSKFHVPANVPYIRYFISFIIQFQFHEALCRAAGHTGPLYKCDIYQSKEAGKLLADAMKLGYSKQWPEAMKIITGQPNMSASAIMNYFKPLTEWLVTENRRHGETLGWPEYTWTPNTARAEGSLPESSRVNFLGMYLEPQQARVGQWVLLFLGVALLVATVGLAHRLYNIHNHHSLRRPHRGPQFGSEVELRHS
The experiment in a line: Compound was tested for plasma inhibition of Angiotensin I converting enzyme activity in the conscious rat. Expressed as Inhibition of AI pressor response at 2 hr at a dose of 13.1 mg/kg po. Details: dose 13.1 mg/kg. The essentials:
(§1)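 Male conscious normotensive Sprague-Dawley rats (275-390 g), given femoral arterial and venous catheters under methohexital sodium (75 mg/kg ip) anesthesia. Next day, pressor responses to three angiotensin-I challenges (300 ng/kg iv) recorded by direct arterial pressure. Compound then dosed orally, and AI challenge repeated at set times. Each post-dose response compared with the mean of the three baseline responses, giving % inhibition.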

The target of assay [2] is T1, Angiotensin-converting enzyme (Rattus norvegicus). Briefly: Compound was tested for plasma inhibition of Angiotensin I converting enzyme activity in the conscious rat. Expressed as Inhibition of AI pressor response at 6 hr at a dose of 13.1 mg/kg po. On the set-up: dose 13.1 mg/kg. The essentials:
(§2)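 Male conscious normotensive Sprague-Dawley rats (275-390 g), prepared under methohexital sodium (75 mg/kg ip) with femoral arterial and venous catheters. The next day, pressor responses to three angiotensin-I challenges (300 ng/kg iv) were recorded. Compound was then given orally and angiotensin-I challenges were repeated at set times. Percent inhibition is relative to the mean of the three baseline responses.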

Assay [3] has the same target. Briefly: Compound was tested for plasma inhibition of Angiotensin I converting enzyme activity in the conscious rat. Expressed as Inhibition of AI pressor response at 1 hr at a dose of 13.1 mg/kg po. Details: dose 13.1 mg/kg. The essentials:
as §1

Assay [4] has the same target. Briefly: Compound was tested for plasma inhibition of Angiotensin I converting enzyme activity in the conscious rat. Expressed as Inhibition of AI pressor response at 4 hr at a dose of 13.1 mg/kg po. On the set-up: dose 13.1 mg/kg. The essentials:
as §2

The target is the same in assay [5]. The experiment in a line: Compound was tested for plasma inhibition of Angiotensin I converting enzyme activity in the conscious rat. Expressed as Inhibition of AI pressor response at 1 hr at a dose of 10 mg/kg po. On the set-up: dose 10 mg/kg. The method in brief: as §1
Assay [6] has the same target. The experiment in a line: Compound was tested for plasma inhibition of Angiotensin I converting enzyme activity in the conscious rat. Expressed as Inhibition of AI pressor response at 2 hr at a dose of 10 mg/kg po. On the set-up: dose 10 mg/kg. The essentials: as §1
For assay [7] the target is unchanged. Briefly: Compound was tested for plasma inhibition of Angiotensin I converting enzyme activity in the conscious rat. Expressed as Inhibition of AI pressor response at 4 hr at a dose of 10 mg/kg po. Details: dose 10 mg/kg. The method in brief: as §1
The target is the same in assay [8]. The experiment in a line: Compound was tested for plasma inhibition of Angiotensin I converting enzyme activity in the conscious rat. Expressed as Inhibition of AI pressor response at 6 hr at a dose of 10 mg/kg po. On the set-up: dose 10 mg/kg. The method in brief:
as §2

The target is the same in assay [9]. The experiment in a line: Compound was tested for plasma inhibition of Angiotensin I converting enzyme activity in the conscious rat. Expressed as Inhibition of AI pressor response at 2 hr at a dose of 12.8 mg/kg po. Details: dose 12.8 mg/kg. The essentials: as §1
The target is the same in assay [10]. Briefly: Compound was tested for plasma inhibition of Angiotensin I converting enzyme activity in the conscious rat. Expressed as Inhibition of AI pressor response at 4 hr at a dose of 12.8 mg/kg po. Details: dose 12.8 mg/kg. The essentials:
as §1

The target is the same in assay [11]. The experiment in a line: Compound was tested for plasma inhibition of Angiotensin I converting enzyme activity in the conscious rat. Expressed as Inhibition of AI pressor response at 6 hr at a dose of 12.8 mg/kg po. Details: dose 12.8 mg/kg. The method in brief:
as §2

Assay [12] has the same target. The experiment in a line: Compound was tested for plasma inhibition of Angiotensin I converting enzyme activity in the conscious rat. Expressed as Inhibition of AI pressor response at 1 hr at a dose of 12.8 mg/kg po. On the set-up: dose 12.8 mg/kg. The method in brief:
as §1

On to `CC(=O)S[C@@H](C(=O)NC1(C(=O)N[C@@H](Cc2ccc(O)cc2)C(=O)OCc2ccccc2)CCCC1)C(C)C`, for which the inhibition in assay [1] is 74%; in assay [2], 28%; in assay [3] it was 72%; in assay [4] it was 54%.
Turning to `COC(=O)[C@H](Cc1ccc(O)cc1)NC(=O)C1(NC(=O)[C@H](SC(C)=O)C(C)C)CCCC1`, the inhibition in assay [5] amounted to 76%; in [6], 72%; in assay [7], 25%; in [8], 14%.
With `CCOC(=O)[C@H](Cc1ccc(O)cc1)NC(=O)C1(NC(=O)[C@H](SC(=O)C(C)(C)C)C(C)C)CCCC1`, the inhibition in assay [9] came out at 17%; in assay [10], 14%; in assay [11], 19%; in assay [12] it was 8%.
Take `CCCCOC(=O)[C@H](Cc1ccc(O)cc1)NC(=O)C1(NC(=O)[C@H](SC(=O)CCC)C(C)C)CCCC1`: the inhibition in assay [1] stood at 85%; in [2], 69%; in assay [3] it was 82%; in [4], 76%.
With `CCCCOC(=O)[C@H](Cc1ccc(O)cc1)NC(=O)C1(NC(=O)[C@H](SC(=O)C(C)C)C(C)C)CCCC1`, the inhibition worked out at 16% in [1], 27% in assay [3] and 25% in [4].
As for `CCOC(=O)[C@H](Cc1ccc(O)cc1)NC(=O)C1(NC(=O)[C@H](SC(C)=O)C(C)C)CCCC1`, the inhibition in assay [5] amounted to 86%; in [6] it was 81%; in assay [7], 83%; in [8], 47%.
Turning to `CCOC(=O)[C@H](Cc1ccc(OC(C)=O)cc1)NC(=O)C1(NC(=O)[C@H](SC(C)=O)C(C)C)CCCC1`, the inhibition in assay [9] stood at 52%; in assay [10], 31%; in [11] it was 16%; in assay [12], 64%.
Consider `CCCCCCOC(=O)[C@H](Cc1ccc(O)cc1)NC(=O)C1(NC(=O)[C@H](SC(C)=O)C(C)C)CCCC1`, for which the inhibition in assay [1] came to 78%; in assay [2], 16%; in assay [3] it was 64%; in assay [4] it was 61%.

What is called inhibition is the drop in the measured response relative to a control, in per cent. Low values mean little suppression, high ones strong suppression.
